Results pooled from the literature.
Protocols differ between the studies behind these lines.
OPRD1: Delta-type opioid receptor (OPRD1, Homo sapiens, UniProt P41143)
PLG trypsin-like site: Plasminogen, trypsin-like site (PLG, Homo sapiens, UniProt P00747)
CA2: Carbonic anhydrase 2 (CA2, Homo sapiens, UniProt P00918)

CCCC[C@H](CNCc1ccccc1)N1CCN(CC2CCCCCC2)[C@H](Cc2ccc(O)cc2)C1 — IC50 (OPRD1; cell-free assay): > 10 µM
CC(C)(C)[C@H](NC(=O)[C@H](CCONC(=N)N)NC(=O)Cc1ccc(CN)cc1)C(=O)N[C@@H](CCONC(=N)N)C(=O)NCc1ccc(C(=N)N)cc1 — Ki (PLG trypsin-like site; enzyme activity, inhibitor; pH 8): 19 µM
CCOC(=O)c1cncn1[C@@H](C)c1ccc(C2(C(F)(F)F)N=N2)cc1 — IC50 (5-hydroxytryptamine receptor 3A (HTR3A, Homo sapiens, UniProt P46098); ion current, two-electrode voltage clamp; oocytes): 9 µM
CCC[C@H](CNC)NC[C@@H](CCC)NCC1CCCCCC1 — IC50 (OPRD1; cell-free assay): > 10 µM
CC(C)(C)[C@H](NC(=O)[C@H](CCCNC(=N)N)NC(=O)Cc1ccc(CN)cc1)C(=O)N[C@@H](CCONC(=N)N)C(=O)NCc1ccc(C(=N)N)cc1 — Ki (PLG trypsin-like site; enzyme activity, inhibitor; pH 8): 3.3 µM
CC[C@H](C)[C@H](NC(=O)[C@H](Cc1ccccc1)NC(=O)[C@H](CC(=O)O)NC(=O)[C@H](CCCNC(=N)N)NC(=O)[C@@H](NC(=O)[C@H](C)NC(=O)[C@H](CC(C)C)NC(=O)[C@H](CC(N)=O)NC(=O)[C@H](CC(=O)O)NC(=O)[C@H](CC(C)C)NC(=O)[C@@H](NC(=O)[C@@H](NC(=O)[C@H](CO)NC(=O)[C@H](CCSC)NC(=O)[C@H](CCC(=O)O)NC(=O)[C@H](CC(=O)O)NC(=O)[C@H](CO)NC(=O)[C@H](Cc1ccccc1)NC(=O)[C@H](CO)NC(=O)CNC(=O)[C@H](CC(=O)O)NC(=O)[C@H](C)NC(=O)[C@@H](N)Cc1c[nH]cn1)[C@@H](C)O)[C@@H](C)CC)[C@@H](C)O)C(=O)N[C@@H](CC(N)=O)C(=O)N[C@@H](Cc1c[nH]c2ccccc12)C(=O)N[C@@H](CC(C)C)C(=O)N[C@H](C(=O)N[C@@H](CCC(N)=O)C(=O)N[C@H](C(=O)N[C@@H](CCCCN)C(=O)N[C@H](C(=O)N[C@H](C(=O)N[C@@H](CC(=O)O)C(=O)O)[C@@H](C)O)[C@@H](C)CC)[C@@H](C)O)[C@@H](C)CC — EC50 (Gastric inhibitory polypeptide receptor (GIPR, Homo sapiens, UniProt P48546); reporter gene, agonist, luciferase): > 1 µM
On1ccc2ccccc2c1=S — Ki (CA2; enzyme activity, inhibitor, absorbance; pH 8): 15 µM
Cn1cc(-c2cccc(N3CCc4c(sc5c4CC(C)(C)C5)C3=O)c2CO)cc(Nc2ccncn2)c1=O — Ki (Receptor tyrosine-protein kinase erbB-2 (ERBB2, Homo sapiens, UniProt P04626); enzyme activity, inhibitor, FRET): 1.75 µM
O=c1c(O)c(-c2ccc(O[C@@H]3O[C@H](CO)[C@@H](O)[C@H](O)[C@H]3O)c(O)c2)oc2cc(O)cc(O)c12 — Ki (CA2; enzyme activity, inhibitor, absorbance): 0.0222 µM
C[C@H](N)Cn1ncc2ccc3c(c21)CCCO3 — Ki (Alpha-2A adrenergic receptor (ADRA2A, Homo sapiens, UniProt P08913); ligand displacement, radioligand): 6.26 µM
O=C(CCCOc1cccc(Br)c1)N[C@H]1C[C@@H]2C[C@@H]2C1=O (relative stereo) — EC50 (Transcriptional activator protein LasR (lasR, Pseudomonas aeruginosa, UniProt P25084, R61A); reporter gene, agonist): 0.13 µM
CC(C)(C)[C@H](NC(=O)[C@H](CCONC(=N)N)NC(=O)Cc1ccc(CNC(=N)N)cc1)C(=O)N[C@@H](CCCCN)C(=O)NCc1ccc(C(=N)N)cc1 — Ki (PLG trypsin-like site; enzyme activity, inhibitor; pH 8): 28 µM
Cc1cn([C@@H]2CC[C@H](OC(C(=O)O)C(=O)O)C2)c(=O)[nH]c1=O — Ki (Gag-Pol polyprotein, reverse transcriptase (gag-pol, Human immunodeficiency virus 1, UniProt P03366); enzyme activity, inhibitor): 6.6 µM
CCC[C@H](CNC)NC[C@@H](CCC)NCCC1CC2CCC1C2 (some centres unmarked) — IC50 (OPRD1; cell-free assay): > 10 µM
CS(=O)(=O)c1cccc(OCCCC(=O)N[C@H]2C[C@@H]3C[C@@H]3C2=O)c1 (relative stereo) — EC50 (Transcriptional activator protein LasR (lasR, Pseudomonas aeruginosa, UniProt P25084, Y93F); reporter gene, agonist): 0.5 µM
CCC(C)[C@@H](CNC)N1CCN(CCC23CC4CC(CC(C4)C2)C3)[C@H](C(C)C)C1 (some centres unmarked) — IC50 (OPRD1; cell-free assay): > 10 µM
O=C(NCc1ccncc1)Nc1ccc(S(=O)(=O)N2CC3CCC(C2)O3)cc1 — Kd (Nicotinamide phosphoribosyltransferase (NAMPT, Homo sapiens, UniProt P43490); ligand displacement, FP): 2 to 6 µM
